As a reminder, the EC50 is the midpoint of the concentration-response curve. The Emax is the size of the effect at its maximum, as opposed to the concentration needed. A word on the AUC(0-t): it is exposure summed from dosing to a finite time, without extrapolation to infinity. A word on the Cmax: it is the maximum level reached in the sampled fluid or tissue.

From ChEMBL document CHEMBL3596131, “Discovery of a novel trans-1,4-dioxycyclohexane GPR119 agonist series” (Bioorg Med Chem Lett, 2015) come the findings set out here.

Active and inactive are the calls of the source. The calls are words filed in the database; no cut-off is given here.

Data set [1] is described as follows: Half life in human liver microsomes. The data set is classed as ADME.
The target in data set [2] is T1, Glucose-dependent insulinotropic receptor (Homo sapiens, UniProt Q8TDV5).
T1 sequence (Q8TDV5 whole entry): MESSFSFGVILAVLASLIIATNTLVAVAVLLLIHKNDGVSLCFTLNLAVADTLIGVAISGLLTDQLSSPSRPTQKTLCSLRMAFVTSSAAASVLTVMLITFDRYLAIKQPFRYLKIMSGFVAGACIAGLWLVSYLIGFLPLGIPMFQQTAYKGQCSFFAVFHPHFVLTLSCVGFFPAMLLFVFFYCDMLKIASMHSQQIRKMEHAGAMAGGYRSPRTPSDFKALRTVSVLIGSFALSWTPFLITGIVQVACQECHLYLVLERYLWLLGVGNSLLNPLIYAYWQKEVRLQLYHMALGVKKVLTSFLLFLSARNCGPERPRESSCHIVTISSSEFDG
Description: Agonist activity at human GPR119 by serum shift assay. Summed up:
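HTRF cAMP read-out with cells plated overnight; growth medium swapped for fetal bovine serum-containing medium. Compounds serially diluted in DMSO, then in PBS with IBMX and 0.1% BSA to 2× concentration (1% DMSO) before addition. Potency compared with and without serum.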

Data set [3] relates to Rattus norvegicus. The data set is described as follows: Antidiabetic activity in Zucker diabetic fatty rat assessed as suppression of plasma glucose AUC at 10 mg/kg administered 60 mins prior to glucose challenge by OGTT relative to vehicle-treated control. The data set is classed as functional.
Data set [4] is described as follows: Ratio of drug level in brain to plasma in Sprague-Dawley rat at 2 mg/kg, po measured at 2 hrs. The data set is classed as ADME, organism-based. Particulars: read-out: BPR. The method, boiled down: (§1)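 Abbreviated CNS study in male SD rats given 2 mg/kg orally in 20% hp-β-CD; brain (ng/g) and plasma (ng/mL) levels sampled at 2 h post-dose, brain/plasma ratio calculated.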

For the next data set, the target named is Cytochrome P450 3A4 (Homo sapiens, UniProt P08684). The data set is described as follows: Inhibition of CYP3A4 in human liver microsomes. The data set is classed as ADME.
Cytochrome P450 3A4, sequence (P08684 whole entry): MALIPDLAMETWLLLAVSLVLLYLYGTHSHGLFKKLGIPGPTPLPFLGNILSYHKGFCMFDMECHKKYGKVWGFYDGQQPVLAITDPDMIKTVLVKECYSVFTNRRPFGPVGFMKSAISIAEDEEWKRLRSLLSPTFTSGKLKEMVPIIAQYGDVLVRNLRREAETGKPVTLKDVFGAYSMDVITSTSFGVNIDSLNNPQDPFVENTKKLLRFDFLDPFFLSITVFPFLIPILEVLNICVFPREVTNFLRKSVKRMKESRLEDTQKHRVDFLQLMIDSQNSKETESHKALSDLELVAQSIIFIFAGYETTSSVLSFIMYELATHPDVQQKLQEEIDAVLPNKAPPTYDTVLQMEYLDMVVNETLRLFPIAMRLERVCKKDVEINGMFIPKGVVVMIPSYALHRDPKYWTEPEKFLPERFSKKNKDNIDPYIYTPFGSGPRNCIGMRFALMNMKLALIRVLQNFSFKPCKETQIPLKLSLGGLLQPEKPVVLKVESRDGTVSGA
Data set [5] can be described thus: Plasma protein binding in human. The data set is classed as ADME, cell-free. Particulars: read-out: PPB (converted).
For the next data set, the species on record is Macaca mulatta. The data set is described as follows: Agonist activity at monkey GPR119 by HTRF cAMP assay relative to AR231453. A general note: In TR-FRET formats the signal depends on donor and acceptor labels being close together.
The next data set concerns Mus musculus. Description: Antidiabetic activity in normoglycemic 129SVE mouse assessed as suppression of plasma glucose AUC at 1 to 10 mg/kg, po administered 30 mins prior to glucose challenge measured over 120 mins by OGTT relative to vehicle-treated control. The data set is classed as functional.
Data set [6] can be described thus: AUClast in Sprague-Dawley rat at 2 mg/kg, iv and po. The data set is classed as ADME, organism-based. Particulars: in vivo. Summed up: (§2)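 Male Sprague-Dawley rats; 2 mg/kg IV and 2 mg/kg PO in 20% hp-β-CD; clearance, Vss, terminal t1/2, Cmax, AUClast and oral bioavailability derived.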
The nature of data set [7]: Volume of distribution at steady state in Sprague-Dawley rat at 2 mg/kg, iv and po. Conditions: in vivo, read-out: Vdss. The data set is classed as ADME, organism-based. Summed up:
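Male Sprague-Dawley rats received 2 mg/kg intravenously or 2 mg/kg orally in 20% hydroxypropyl-β-cyclodextrin. Steady-state volume of distribution was taken from the plasma pharmacokinetic profile and reported in L/kg.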

Data set [8] relates to Rattus norvegicus. Description: Antidiabetic activity in Zucker diabetic fatty rat assessed as fed glucose lowering effect at 1 to 10 mg/kg, qd administered over 4 weeks measured after 2 weeks of treatment. The data set is classed as functional, organism-based. Summed up: (§3)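 Chronic study in ZDF rats: once-daily dosing at 1, 3 or 10 mg/kg for 4 weeks, vehicle 0.5% methylcellulose; fed glucose and body weight tracked at dosing times, HbA1c measured on day 28 relative to vehicle.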

Data set [9] can be described thus: Half life in mouse liver microsomes. The data set is classed as ADME.
Data set [10] deals with T2, Glucose-dependent insulinotropic receptor (Mus musculus) (UniProt Q7TQP3).
T2 sequence (whole entry): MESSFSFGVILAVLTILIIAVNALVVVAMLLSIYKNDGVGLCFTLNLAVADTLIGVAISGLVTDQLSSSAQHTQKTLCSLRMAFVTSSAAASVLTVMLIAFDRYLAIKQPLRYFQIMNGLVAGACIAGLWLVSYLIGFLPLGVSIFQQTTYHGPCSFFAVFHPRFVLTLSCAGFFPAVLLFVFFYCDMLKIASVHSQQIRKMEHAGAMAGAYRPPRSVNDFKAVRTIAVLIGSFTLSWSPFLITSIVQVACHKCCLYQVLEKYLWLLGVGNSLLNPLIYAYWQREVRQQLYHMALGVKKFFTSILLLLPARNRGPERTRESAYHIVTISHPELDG
The data set is described as follows: Agonist activity at mouse GPR119 by HTRF cAMP assay relative to AR231453. The data set is classed as functional.

Data set [11] has as its system Rattus norvegicus. The data set is described as follows: Antidiabetic activity in Zucker diabetic fatty rat assessed as decrease in HbA1C level at 3 mg/kg, qd administered over 4 weeks measured on day 28 post last dose relative to vehicle-treated control. The data set is classed as functional. Details: scale not given: the % may be the effect or the level left. Summed up:
as §3

For another data set, the target named is Cytochrome P450 2C9 (Homo sapiens, UniProt P11712). Description: Inhibition of CYP2C9 in human liver microsomes. The data set is classed as ADME. (In general: Liver microsomes are a subcellular fraction often used to study metabolism.)
Cytochrome P450 2C9, sequence (P11712 whole entry): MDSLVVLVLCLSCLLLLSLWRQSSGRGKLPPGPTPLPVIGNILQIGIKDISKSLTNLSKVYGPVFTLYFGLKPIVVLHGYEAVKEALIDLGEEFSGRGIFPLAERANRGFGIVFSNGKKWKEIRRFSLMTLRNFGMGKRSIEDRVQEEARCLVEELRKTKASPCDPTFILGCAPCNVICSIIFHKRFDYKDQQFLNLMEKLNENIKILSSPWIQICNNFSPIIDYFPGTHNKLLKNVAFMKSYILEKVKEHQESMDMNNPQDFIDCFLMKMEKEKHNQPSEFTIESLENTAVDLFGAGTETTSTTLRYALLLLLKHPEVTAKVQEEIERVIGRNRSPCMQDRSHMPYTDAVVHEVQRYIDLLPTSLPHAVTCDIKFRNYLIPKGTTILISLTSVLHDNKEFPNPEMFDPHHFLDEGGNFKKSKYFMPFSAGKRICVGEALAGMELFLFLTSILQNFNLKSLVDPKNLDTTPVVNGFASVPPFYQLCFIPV
Data set [12] addresses T3, Glucose-dependent insulinotropic receptor (Rattus norvegicus) (UniProt Q7TQN8).
T3 sequence (whole entry): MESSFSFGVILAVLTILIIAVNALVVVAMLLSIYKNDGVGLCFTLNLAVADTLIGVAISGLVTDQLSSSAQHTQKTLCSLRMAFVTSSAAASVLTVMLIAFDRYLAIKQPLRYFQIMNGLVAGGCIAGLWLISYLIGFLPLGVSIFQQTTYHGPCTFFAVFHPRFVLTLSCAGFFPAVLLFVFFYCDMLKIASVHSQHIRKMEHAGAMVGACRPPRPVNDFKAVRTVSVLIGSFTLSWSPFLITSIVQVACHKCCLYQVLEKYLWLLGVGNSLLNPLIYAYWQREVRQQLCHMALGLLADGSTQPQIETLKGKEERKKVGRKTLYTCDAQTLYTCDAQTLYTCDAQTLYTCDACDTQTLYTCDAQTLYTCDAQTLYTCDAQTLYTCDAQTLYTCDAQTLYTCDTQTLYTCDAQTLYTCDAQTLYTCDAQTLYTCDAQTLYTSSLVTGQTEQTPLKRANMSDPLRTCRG
Description: Agonist activity at rat GPR119 by HTRF cAMP assay relative to AR231453. The data set is classed as functional.

Data set [13] in a line: Cmax in Sprague-Dawley rat at 2 mg/kg, iv and po. The data set is classed as ADME, organism-based. Particulars: in vivo. Summed up: as §2
The nature of data set [14]: Drug uptake in Sprague-Dawley rat brain at 2 mg/kg, po measured at 2 hrs. The data set is classed as ADME, organism-based. Conditions: read-out: Drug uptake. Summed up:
as §1

Data set [15] is described as follows: Terminal half life in Sprague-Dawley rat at 2 mg/kg, iv and po. The data set is classed as ADME, organism-based. Particulars: in vivo, read-out: beta t1/2 (converted). The method, boiled down: as §2
Another data set has as its target Cytochrome P450 2C19 (Homo sapiens, UniProt P33261). Description: Inhibition of CYP2C19 in human liver microsomes. The data set is classed as ADME.
Data set [16] can be described thus: Plasma concentration in Sprague-Dawley rat at 2 mg/kg, po measured at 2 hrs. The data set is classed as ADME, organism-based. The method, boiled down: as §1
In data set [17] the target is T4, Glucose-dependent insulinotropic receptor (Rattus norvegicus, UniProt Q7TQN8).
T4 sequence (Q7TQN8 whole entry): T3 sequence (whole entry)
The data set is described as follows: Agonist activity at rat GPR119 by HTRF cAMP assay. The data set is classed as functional.

Cytochrome P450 2C19, sequence (P33261 whole entry): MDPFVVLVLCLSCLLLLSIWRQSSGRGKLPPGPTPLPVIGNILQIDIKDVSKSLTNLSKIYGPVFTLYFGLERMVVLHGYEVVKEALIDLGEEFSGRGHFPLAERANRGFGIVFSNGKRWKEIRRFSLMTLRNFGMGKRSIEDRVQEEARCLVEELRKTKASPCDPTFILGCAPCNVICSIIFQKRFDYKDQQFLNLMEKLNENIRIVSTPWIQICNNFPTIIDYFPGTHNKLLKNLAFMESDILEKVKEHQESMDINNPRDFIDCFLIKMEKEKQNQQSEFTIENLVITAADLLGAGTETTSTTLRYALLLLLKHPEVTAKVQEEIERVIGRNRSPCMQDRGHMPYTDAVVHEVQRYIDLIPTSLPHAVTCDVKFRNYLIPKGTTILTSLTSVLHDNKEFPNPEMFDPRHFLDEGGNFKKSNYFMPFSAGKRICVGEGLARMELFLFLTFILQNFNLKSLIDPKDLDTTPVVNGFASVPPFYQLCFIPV

Regarding `C[C@@H](OC(=O)N1CCC(O[C@H]2CC[C@H](Oc3cnc(S(C)(=O)=O)cn3)CC2)CC1)C(F)(F)F`, the half-life is more than 1 h in data set [1], more than 1 h in [9] and 6.45 h in data set [15]. For the same compound, the EC50 was determined as 0.038 µM in data set [2] and 0.0288 µM in [17]. In addition, the Activity with Rattus norvegicus [3] is 58%; in the data set on Mus musculus it was 40%; in the data set with Rattus norvegicus [11], 1.85%. In addition, the Kp at 2 h in data set [4] is 0.98. Further, the results for the INH on Cytochrome P450 3A4, on Cytochrome P450 2C9 and at Cytochrome P450 2C19 were more than 50 µM, 27.5 µM and 23.4 µM, respectively. Besides, the fraction unbound in data set [5] was 0.025. Also, the results for the Emax (in the data set filed under Macaca mulatta; in data set [10]; in [12]) were 73%, 130% and 120%, respectively. Besides, in [6], the AUC(0-t) was determined as 5.21 µg·h/mL. Moreover, the Vd in data set [7] was determined as 2.94 L/kg. Further, the result in the data set on Rattus norvegicus [8] was Active. Besides, in [13], the highest level (Cmax) was 0.77 µg/mL. The concentration at 2 h worked out at 820 ng/g in data set [14] and 0.841 µg/mL in data set [16].
